The target in experiment [1] is Glutamate NMDA receptor (Rattus norvegicus) (UniProt P35439+Q00959+Q00960+Q00961+Q62645+Q8VHN2+Q9R1M7). In words: Displacement of [3H]MK801 from NMDA receptor in rat brain homogenate at 10 uM by scintillation counting. The experiment is classed as tissue-based.
Experiment [2] addresses Metabotropic glutamate receptor 1 (Homo sapiens) (UniProt Q13255). Put plainly: Inhibition of mGluR1 expressed in CHO cells at 10 uM. In kind it is cell-based.
In experiment [3] the target is Metabotropic glutamate receptor 2 (Homo sapiens) (UniProt Q14416). In words: Inhibition of mGluR2 expressed in CHO cells at 10 uM. In kind it is cell-based.
Experiment [4] concerns the target Metabotropic glutamate receptor 4 (Homo sapiens) (UniProt Q14833). Put plainly: Inhibition of mGluR4 expressed in CHO cells at 10 uM. In kind it is cell-based.
The target of experiment [5] is Metabotropic glutamate receptor 8 (Homo sapiens) (UniProt O00222). Put plainly: Inhibition of mGluR8 expressed in CHO cells at 10 uM. In kind it is cell-based.
The target in experiment [6] is Metabotropic glutamate receptor 6 (Homo sapiens) (UniProt O15303). In words: Inhibition of mGluR6 expressed in CHO cells at 10 uM. The experiment is classed as cell-based.
Experiment [7] deals with T1, Metabotropic glutamate receptor 5 (Rattus norvegicus, UniProt P31424). In words: Antagonist activity at rat mGluR5 expressed in HEK293A cells assessed as inhibition of glutamate-induced calcium flux preincubated for 140 secs before glutamate challenge by calcium fluorescence assay. The experiment is classed as functional, cell-based, HEK293-A. Put shortly:
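Functional read-out was receptor-induced intracellular calcium release, detected by calcium fluorescence. A kinetic imaging plate reader recorded calcium levels simultaneously in every well of 384-well plates. IC50 reported as ±SEM.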

The target in experiment [8] is T1, Metabotropic glutamate receptor 5. In words: Displacement of [3HMPEP from rat cloned mGluR5 expressed in HEK293T cells by scintillation counting. The experiment is classed as cell-based, HEK-293T. The method in brief:
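Radioligand displacement with [3H]MPEP, run through the NIMH Psychoactive Drug Screening Program. Receptor source was rat brain membranes or HEK293-T cells transfected with cloned rat mGluR5 cDNA. Ki reported as ±SEM.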

The target of experiment [9] is Metabotropic glutamate receptor 5 (Rattus norvegicus) (UniProt P31424). The note with it: HEK293-A, 0.0001 to 100 uM.

As usually defined, the inhibition is the relative decrease from the control value, in per cent. A higher inhibition goes with a strong effect. For orientation: IC50 means the point on the concentration scale where inhibition reaches its midpoint. What is called Ki is the dissociation constant of the complex between target and ligand, obtained from inhibition or displacement.

Active and inactive are the calls of the source. The calls are words filed in the database; no cut-off is given here.

Metabotropic glutamate receptor 1 (Homo sapiens), sequence (Q13255 19-1194 limits assumed): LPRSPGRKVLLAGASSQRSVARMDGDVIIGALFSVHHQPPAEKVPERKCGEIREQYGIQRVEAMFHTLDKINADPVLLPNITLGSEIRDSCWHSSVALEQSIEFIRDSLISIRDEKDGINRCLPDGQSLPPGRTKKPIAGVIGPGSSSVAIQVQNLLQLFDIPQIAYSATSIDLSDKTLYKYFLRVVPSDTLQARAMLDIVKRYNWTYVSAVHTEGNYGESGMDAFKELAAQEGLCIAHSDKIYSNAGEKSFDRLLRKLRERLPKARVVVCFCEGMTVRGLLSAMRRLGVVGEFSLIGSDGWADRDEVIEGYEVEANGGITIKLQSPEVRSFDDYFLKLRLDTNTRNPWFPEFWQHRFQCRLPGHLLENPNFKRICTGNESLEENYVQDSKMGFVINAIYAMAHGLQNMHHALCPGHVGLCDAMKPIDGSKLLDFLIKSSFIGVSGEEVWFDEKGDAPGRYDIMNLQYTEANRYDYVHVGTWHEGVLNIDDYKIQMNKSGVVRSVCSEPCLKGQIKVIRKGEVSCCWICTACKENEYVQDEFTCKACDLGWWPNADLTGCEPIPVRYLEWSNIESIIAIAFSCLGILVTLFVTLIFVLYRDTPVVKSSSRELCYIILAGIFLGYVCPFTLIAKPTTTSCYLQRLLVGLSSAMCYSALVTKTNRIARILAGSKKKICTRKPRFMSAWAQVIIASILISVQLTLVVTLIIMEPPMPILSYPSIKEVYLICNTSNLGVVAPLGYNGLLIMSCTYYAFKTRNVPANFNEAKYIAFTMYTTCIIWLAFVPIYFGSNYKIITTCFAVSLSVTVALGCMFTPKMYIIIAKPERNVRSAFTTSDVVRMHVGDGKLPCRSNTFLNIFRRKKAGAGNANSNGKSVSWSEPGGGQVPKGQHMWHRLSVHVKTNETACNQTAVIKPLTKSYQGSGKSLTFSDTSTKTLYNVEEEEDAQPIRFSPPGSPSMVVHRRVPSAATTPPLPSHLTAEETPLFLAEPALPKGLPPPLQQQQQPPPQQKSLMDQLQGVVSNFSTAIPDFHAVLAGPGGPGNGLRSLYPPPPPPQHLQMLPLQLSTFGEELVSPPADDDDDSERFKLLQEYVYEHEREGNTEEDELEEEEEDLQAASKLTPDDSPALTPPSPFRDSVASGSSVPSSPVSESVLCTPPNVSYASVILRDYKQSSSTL
Metabotropic glutamate receptor 6 (Homo sapiens), sequence (O15303 whole entry): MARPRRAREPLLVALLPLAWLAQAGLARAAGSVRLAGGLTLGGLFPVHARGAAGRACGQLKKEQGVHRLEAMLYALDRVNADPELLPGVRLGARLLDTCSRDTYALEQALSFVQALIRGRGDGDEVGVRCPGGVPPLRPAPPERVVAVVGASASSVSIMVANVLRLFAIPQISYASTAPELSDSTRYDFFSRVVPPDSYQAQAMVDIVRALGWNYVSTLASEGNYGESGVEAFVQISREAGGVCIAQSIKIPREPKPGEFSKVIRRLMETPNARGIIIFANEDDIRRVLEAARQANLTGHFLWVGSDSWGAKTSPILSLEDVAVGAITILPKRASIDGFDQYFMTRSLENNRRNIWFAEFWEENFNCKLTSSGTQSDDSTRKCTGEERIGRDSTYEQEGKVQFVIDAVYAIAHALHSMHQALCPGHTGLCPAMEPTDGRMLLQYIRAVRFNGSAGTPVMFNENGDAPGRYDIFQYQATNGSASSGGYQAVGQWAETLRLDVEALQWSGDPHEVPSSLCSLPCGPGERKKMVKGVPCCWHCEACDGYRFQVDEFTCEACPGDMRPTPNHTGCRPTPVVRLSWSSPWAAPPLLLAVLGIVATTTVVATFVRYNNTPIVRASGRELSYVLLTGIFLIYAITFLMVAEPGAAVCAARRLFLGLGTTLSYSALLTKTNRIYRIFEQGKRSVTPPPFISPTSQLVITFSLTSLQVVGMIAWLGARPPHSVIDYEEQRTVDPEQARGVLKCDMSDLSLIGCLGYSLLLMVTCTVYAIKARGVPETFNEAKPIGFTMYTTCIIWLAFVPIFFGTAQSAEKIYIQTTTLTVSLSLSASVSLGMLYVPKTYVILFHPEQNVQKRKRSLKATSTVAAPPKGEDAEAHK
T1 sequence (P31424 whole entry): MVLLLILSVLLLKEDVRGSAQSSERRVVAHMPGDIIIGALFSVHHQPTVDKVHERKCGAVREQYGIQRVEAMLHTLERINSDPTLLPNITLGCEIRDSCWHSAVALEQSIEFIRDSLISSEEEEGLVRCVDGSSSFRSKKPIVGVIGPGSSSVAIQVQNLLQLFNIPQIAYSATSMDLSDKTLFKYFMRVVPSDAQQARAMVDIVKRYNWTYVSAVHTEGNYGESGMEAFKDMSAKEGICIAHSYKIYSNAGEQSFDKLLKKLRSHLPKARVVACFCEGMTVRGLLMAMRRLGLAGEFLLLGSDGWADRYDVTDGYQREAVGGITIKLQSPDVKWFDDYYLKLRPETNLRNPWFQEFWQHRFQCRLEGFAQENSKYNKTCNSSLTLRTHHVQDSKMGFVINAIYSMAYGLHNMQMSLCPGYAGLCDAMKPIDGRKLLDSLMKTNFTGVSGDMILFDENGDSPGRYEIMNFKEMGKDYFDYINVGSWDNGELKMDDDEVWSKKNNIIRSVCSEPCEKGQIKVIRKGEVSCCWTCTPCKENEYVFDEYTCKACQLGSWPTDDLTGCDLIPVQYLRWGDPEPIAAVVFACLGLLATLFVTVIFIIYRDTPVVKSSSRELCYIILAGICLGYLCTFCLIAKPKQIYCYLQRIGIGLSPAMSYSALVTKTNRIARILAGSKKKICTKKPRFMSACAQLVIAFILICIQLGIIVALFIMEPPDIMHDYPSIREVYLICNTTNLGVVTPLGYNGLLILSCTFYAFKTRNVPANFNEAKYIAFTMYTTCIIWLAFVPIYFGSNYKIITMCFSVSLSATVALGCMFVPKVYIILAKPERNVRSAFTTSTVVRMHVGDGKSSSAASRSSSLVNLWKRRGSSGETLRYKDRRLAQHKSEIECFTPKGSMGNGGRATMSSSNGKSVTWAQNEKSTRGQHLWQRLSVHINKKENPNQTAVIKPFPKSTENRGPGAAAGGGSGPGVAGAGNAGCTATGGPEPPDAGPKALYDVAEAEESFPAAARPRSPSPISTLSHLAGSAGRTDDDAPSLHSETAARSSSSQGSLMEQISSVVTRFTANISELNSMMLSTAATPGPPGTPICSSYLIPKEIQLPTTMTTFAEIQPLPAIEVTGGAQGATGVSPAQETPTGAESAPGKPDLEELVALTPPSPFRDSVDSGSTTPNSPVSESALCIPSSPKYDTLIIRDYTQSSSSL
Metabotropic glutamate receptor 8 (Homo sapiens), sequence (O00222 whole entry): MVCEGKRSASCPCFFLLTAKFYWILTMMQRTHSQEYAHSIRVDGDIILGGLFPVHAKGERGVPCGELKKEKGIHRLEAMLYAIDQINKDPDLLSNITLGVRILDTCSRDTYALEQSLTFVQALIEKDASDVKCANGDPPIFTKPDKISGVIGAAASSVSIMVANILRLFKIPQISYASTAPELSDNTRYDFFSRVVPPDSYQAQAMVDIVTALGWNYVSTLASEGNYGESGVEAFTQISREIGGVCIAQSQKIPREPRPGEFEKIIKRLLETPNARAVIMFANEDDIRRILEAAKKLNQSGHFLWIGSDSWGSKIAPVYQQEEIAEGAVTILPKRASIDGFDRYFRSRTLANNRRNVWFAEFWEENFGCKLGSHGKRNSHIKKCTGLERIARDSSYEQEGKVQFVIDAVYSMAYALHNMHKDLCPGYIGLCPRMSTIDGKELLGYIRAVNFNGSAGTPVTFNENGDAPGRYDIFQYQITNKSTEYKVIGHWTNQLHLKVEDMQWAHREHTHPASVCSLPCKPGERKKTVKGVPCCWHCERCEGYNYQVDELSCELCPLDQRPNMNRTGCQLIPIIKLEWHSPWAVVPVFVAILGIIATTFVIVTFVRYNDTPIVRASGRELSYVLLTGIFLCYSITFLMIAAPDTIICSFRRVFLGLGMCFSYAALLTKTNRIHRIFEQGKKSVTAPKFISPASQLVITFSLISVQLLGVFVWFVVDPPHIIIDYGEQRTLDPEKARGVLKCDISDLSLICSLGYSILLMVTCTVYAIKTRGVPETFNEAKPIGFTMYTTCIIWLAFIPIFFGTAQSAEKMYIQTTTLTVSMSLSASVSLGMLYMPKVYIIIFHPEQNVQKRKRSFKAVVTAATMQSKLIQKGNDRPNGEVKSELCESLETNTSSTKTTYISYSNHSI
Metabotropic glutamate receptor 2 (Homo sapiens), sequence (Q14416 19-872 limits assumed): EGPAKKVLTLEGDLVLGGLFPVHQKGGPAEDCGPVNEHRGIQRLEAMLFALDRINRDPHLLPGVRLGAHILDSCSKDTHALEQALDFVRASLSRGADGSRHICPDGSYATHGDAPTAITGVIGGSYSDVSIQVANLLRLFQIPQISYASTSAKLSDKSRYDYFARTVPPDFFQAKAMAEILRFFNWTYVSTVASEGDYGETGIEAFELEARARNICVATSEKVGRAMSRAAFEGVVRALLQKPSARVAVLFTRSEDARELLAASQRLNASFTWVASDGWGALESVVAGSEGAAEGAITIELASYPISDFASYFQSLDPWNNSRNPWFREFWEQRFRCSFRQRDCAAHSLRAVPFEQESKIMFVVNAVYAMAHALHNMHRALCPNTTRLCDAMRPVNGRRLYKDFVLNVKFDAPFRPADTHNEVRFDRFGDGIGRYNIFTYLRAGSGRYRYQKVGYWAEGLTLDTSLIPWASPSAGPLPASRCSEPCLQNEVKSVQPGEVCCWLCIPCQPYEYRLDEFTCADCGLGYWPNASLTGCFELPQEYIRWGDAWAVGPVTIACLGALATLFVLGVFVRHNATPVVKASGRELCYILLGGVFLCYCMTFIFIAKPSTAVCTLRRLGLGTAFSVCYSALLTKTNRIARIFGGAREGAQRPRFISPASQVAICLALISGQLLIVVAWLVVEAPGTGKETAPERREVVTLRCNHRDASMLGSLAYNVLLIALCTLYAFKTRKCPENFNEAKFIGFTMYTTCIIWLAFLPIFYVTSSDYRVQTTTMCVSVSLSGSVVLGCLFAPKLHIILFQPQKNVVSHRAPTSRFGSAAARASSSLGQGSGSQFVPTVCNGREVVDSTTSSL

With `Cc1nc(C#Cc2cccnc2)cs1`, the result in experiment [1] was inactive. The inhibition in [2], in experiment [3], in [4], in experiment [5] and in experiment [6] was under 50% in each case.
On to `COCOc1ccc(-c2ccc3ccc(C)nc3c2)cc1C#N`, for which, in experiment [1], the result was inactive. The inhibition in experiment [2], in experiment [3], in experiment [4], in experiment [5] and in [6] was under 50% throughout. For the same molecule, the IC50 in experiment [7] worked out at 0.294 µM. In experiment [8], this molecule showed a Ki of 0.596 µM.
As to `Cc1nc2cc(-c3ccc(OS(=O)(=O)C(F)(F)F)c(C#N)c3)ccc2s1`, the outcome in experiment [1] was inactive. Further, the inhibition in experiment [2], in [3], in experiment [4], in [5] and in experiment [6] was under 50% in each case. For the same molecule, in [7], the IC50 was 7.84 µM. For the same molecule, the Ki in [8] was 0.862 µM.
In the case of `Cc1ccc2ccc(-c3ccc(O)c(C#N)c3)cc2n1`, the outcome in experiment [1] was inactive. Also, the inhibition in [2], in experiment [3], in experiment [4], in experiment [5] and in [6] was under 50% throughout. Further, the IC50 in experiment [7] was over 10 µM. This molecule yielded a Ki in experiment [8] of over 10 µM.
`Cc1ccc2ccc(-c3cnc(-c4ccccc4)c(C#N)c3)cc2n1`: the result in experiment [1] was inactive. In addition, the inhibition in experiment [2], in [3], in experiment [4], in experiment [5] and in experiment [6] was under 50% in each case. In addition, in experiment [7], the IC50 turned out to be 0.081 µM. Besides, in experiment [8], affinity was put at a Ki of 0.097 µM.
Consider `Cc1cccc(C#Cc2cncc(C#N)c2)n1`, for which, in [1], the outcome was inactive. The inhibition in [2], in experiment [3], in [4], in experiment [5] and in experiment [6] was under 50% each time. Moreover, the IC50 in experiment [7] came out at 0.013 µM. In [8], the Ki was found to be 0.0015 µM.
On to `Cc1ccc2ccc(-c3ccc(-c4ccccc4)c(C#N)c3)cc2n1`, for which, in [1], the result was inactive. The inhibition in [2], in experiment [3], in experiment [4], in [5] and in [6] was under 50% each time. In [7], the IC50 is 1.25 µM. This molecule had a Ki in experiment [8] of 0.097 µM.
With `Cc1ccc2ccc(-c3ccc(Cl)cc3C#N)cc2n1`, the result in experiment [1] was inactive. Also, the inhibition in [2], in experiment [3], in [4], in experiment [5] and in [6] was under 50% in each case. For the same molecule, in experiment [7], the IC50 stood at 9.15 µM. In experiment [8], this molecule displayed a Ki of 4.72 µM.
`Cc1ccc2ccc(-c3ccc(-c4cccnc4)c(C#N)c3)cc2n1`: the result in [1] was inactive. Also, the inhibition in experiment [2], in experiment [3], in [4], in experiment [5] and in [6] was under 50% in each case. Further, the IC50 in experiment [7] came out at 1.34 µM. The molecule further displayed a Ki in experiment [8] of 0.73 µM.
In the case of `Cc1ccc2ccc(-c3ccc(-c4ccc(F)cc4)c(C#N)c3)cc2n1`, the result in experiment [1] was inactive. The inhibition in experiment [2], in experiment [3], in experiment [4], in experiment [5] and in experiment [6] was under 50% each time. The IC50 in [7] stood at 0.692 µM. In [8], the affinity, expressed as Ki, was 0.064 µM.
Regarding `Cc1ccc2ccc(-c3ccc(OCc4ccccc4)c(C#N)c3)cc2n1`, in experiment [1], the outcome was inactive. The inhibition in experiment [2], in experiment [3], in experiment [4], in experiment [5] and in experiment [6] was under 50% in each case. Besides, the IC50 in [7] was over 10 µM. In experiment [8], this molecule yielded a Ki of 1.04 µM.
As for `Cc1nc2cc(-c3cccc(C#N)c3)ccc2s1`, the result in [1] was inactive. In addition, the inhibition in experiment [2], in [3], in experiment [4], in [5] and in experiment [6] was under 50% in each case.
For `Cc1nc2cc(-c3ccc(OCc4ccccc4)c(C#N)c3)ccc2s1`, in experiment [1], the result was inactive. Further, the inhibition in experiment [2], in experiment [3], in experiment [4], in experiment [5] and in experiment [6] was under 50% in each case. Besides, the half-inhibitory concentration (IC50) in experiment [7] is over 10 µM. Moreover, the affinity in experiment [8], expressed as Ki, was 7.13 µM.
`Cc1ccc2ccc(-c3cnc(Cl)c(C#N)c3)cc2n1`: the outcome in experiment [1] was inactive. For the same molecule, the inhibition in [2] is under 50%; in experiment [9] it was 50%; in experiment [3] it was under 50%; in experiment [4] it was under 50%; in experiment [5], under 50%; in [6], under 50%. The IC50 in experiment [7] was 3.31 µM. For the same molecule, the inhibition constant Ki in [8] is over 10 µM.
Regarding `Cc1nc2cc(-c3ccc(-c4ccc(F)cc4)c(C#N)c3)ccc2s1`, in [1], the outcome was inactive. The inhibition in experiment [2], in experiment [3], in experiment [4], in [5] and in experiment [6] was under 50% each time. Besides, the IC50 in [7] is over 10 µM. For the same molecule, the Ki in experiment [8] was found to be 4.68 µM.

The values above are taken from ChEMBL document CHEMBL1158569, “Structure-activity relationships in a novel series of 7-substituted-aryl quinolines and 5-substituted-aryl benzothiazoles at the metabotropic glutamate receptor subtype 5” (Bioorg Med Chem, 2010).
